Source: ChEMBL document CHEMBL3588785 (J Med Chem, 2015)
Values after ≈ are worked out from the molar mass of the structure shown. Active and inactive are the calls of the source. No cut-off for these calls is given here.

Key:
Hepatocyte = assay: Intrinsic clearance in rat hepatocytes; assay type: ADME, cell-based
[1] = target: Dual specificity mitogen-activated protein kinase kinase 1 (Homo sapiens, UniProt Q02750); assay: Inhibition of MEK1 (unknown origin) autophosphorylation incubated with enzyme for 20 mins prior to ATP addition by ADP Glo kinase assay in presence of ATP at Km concentration
Sequence of Dual specificity mitogen-activated protein kinase kinase 1 (Q02750 whole entry): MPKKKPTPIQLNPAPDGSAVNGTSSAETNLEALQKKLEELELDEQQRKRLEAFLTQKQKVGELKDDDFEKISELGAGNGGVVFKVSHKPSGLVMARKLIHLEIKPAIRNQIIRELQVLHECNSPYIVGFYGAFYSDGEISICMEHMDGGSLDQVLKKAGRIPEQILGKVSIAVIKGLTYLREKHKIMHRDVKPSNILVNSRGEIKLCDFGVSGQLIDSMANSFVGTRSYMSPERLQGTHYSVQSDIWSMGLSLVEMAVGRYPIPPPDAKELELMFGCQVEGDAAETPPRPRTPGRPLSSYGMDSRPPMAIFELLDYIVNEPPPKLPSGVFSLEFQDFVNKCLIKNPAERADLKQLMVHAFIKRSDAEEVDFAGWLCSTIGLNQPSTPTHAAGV

Homo sapiens [2] = species on record: Homo sapiens; assay: Selectivity for ERK (unknown origin) over MEK1 (unknown origin) at 1 uM
Method in brief: (§1)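 Panel of 125 kinases screened with compound at 1 µM; kinases inhibited above 75% were recorded.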

Homo sapiens [3] = species on record: Homo sapiens; assay: Selectivity for ERK (unknown origin) over C-RAF (unknown origin) at 1 uM; method in brief: as §1
[4] = 1-Octanol-aqueous phosphate buffer partition coefficient, logD of the compound at pH 7.4; assay type: physicochemical
Method in brief: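 Partition of compound between 1-octanol and aqueous phosphate buffer, pH 7.4; reported as distribution coefficient.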

Homo sapiens [5] = species on record: Homo sapiens; assay: Selectivity for ERK (unknown origin) over DYRK2 (unknown origin) at 1 uM; method in brief: as §1
[6] = target: T1, Mitogen-activated protein kinase 1 (Homo sapiens, UniProt P28482); assay: Inhibition of MEK U911-activated ERK2 (unknown origin) using Erktide as substrate preincubated with enzyme for 20 mins prior to substrate addition by RapidFire Mass Spectrometry in presence of ATP at Km concentration
[7] = target: T2, Mitogen-activated protein kinase; ERK1/ERK2 (Homo sapiens, UniProt P27361+P28482); assay: Inhibition of ERK1/2 in human A375 cells harboring B-RAF V600E mutant assessed as decrease in phospho-RSK level after 2 hrs by Cellomics ArrayScanTM VTI imaging analysis; assay type: cell-based; settings: a-375
A-375 = assay: Antiproliferative activity against human A375 cells harboring B-RAF V600E mutant after 72 hrs by Cellomics ArrayScanTM VTI imaging analysis; assay type: functional, cell-based; settings: A-375, 72 h
[8] = target: T1, Mitogen-activated protein kinase 1; assay: Inhibition of MEK U911-activated ERK2 (unknown origin) using Erktide as substrate preincubated with enzyme for 20 mins prior to substrate addition by RapidFire Mass Spectrometry in presence of ATP at higher concentration
[9] = Solubility of the compound in aqueous phosphate buffer at 25 degC at pH 7.4 after 24 hrs; assay type: physicochemical
Homo sapiens [10] = species on record: Homo sapiens; assay: Selectivity for ERK (unknown origin) over FLT1 (unknown origin) at 1 uM; method in brief: as §1
[11] = Intrinsic clearance in human liver microsomes; assay type: ADME; settings: read-out: CLH
[12] = target: T1, Mitogen-activated protein kinase 1; assay: Inhibition of ERK2 in human A375 cells harboring B-RAF V600E mutant assessed as decrease in phospho-ERK2 level after 2 hrs by Cellomics ArrayScanTM VTI imaging analysis; assay type: cell-based, A-375
Homo sapiens [13] = species on record: Homo sapiens; assay: Selectivity for ERK (unknown origin) over SRC (unknown origin) at 1 uM; method in brief: as §1
Homo sapiens [14] = species on record: Homo sapiens; assay: Selectivity for ERK (unknown origin) over CDK7 (unknown origin) at 1 uM; method in brief: as §1
[15] = AUC (0 to t) in mouse at 100 mg/kg, po; assay type: ADME, organism-based; settings: in vivo
Homo sapiens [16] = species on record: Homo sapiens; assay: Selectivity for ERK (unknown origin) over AUR-C (unknown origin) at 1 uM; method in brief: as §1
Homo sapiens [17] = species on record: Homo sapiens; assay: Selectivity for ERK (unknown origin) over AUR-B (unknown origin) at 1 uM; method in brief: as §1
[18] = Clearance in mouse hepatocytes measured per 10^6 cells; assay type: ADME, cell-based, Hepatocyte; settings: read-out: CLH
Homo sapiens [19] = species on record: Homo sapiens; assay: Selectivity for ERK (unknown origin) over MET (unknown origin) at 1 uM; method in brief: as §1
Homo sapiens [20] = species on record: Homo sapiens; assay: Selectivity for ERK (unknown origin) over CDK1 (unknown origin) at 1 uM; method in brief: as §1
Homo sapiens [21] = species on record: Homo sapiens; assay: Selectivity for ERK (unknown origin) over IGF-1R (unknown origin) at 1 uM; method in brief: as §1
Homo sapiens [22] = species on record: Homo sapiens; assay: Selectivity for ERK (unknown origin) over TRKA (unknown origin) at 1 uM; method in brief: as §1
Homo sapiens [23] = species on record: Homo sapiens; assay: Selectivity for ERK (unknown origin) over FAK (unknown origin) at 1 uM; method in brief: as §1
Homo sapiens [24] = species on record: Homo sapiens; assay: Selectivity for ERK (unknown origin) over AXL (unknown origin) at 1 uM; method in brief: as §1
Homo sapiens [25] = species on record: Homo sapiens; assay: Selectivity for ERK (unknown origin) over IR (unknown origin) at 1 uM; method in brief: as §1
[26] = target: T1, Mitogen-activated protein kinase 1; assay: Covalent binding to ERK2 (unknown origin) after 2 hrs by mass spectrometry
Method in brief: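 ERK2 protein incubated with compound at 3-fold molar excess over protein, room temperature, 2 hours; sample diluted 10-fold and loaded immediately for intact-mass MS.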

[27] = GSH reactivity assessed as half life
[28] = Stability to hydrolysis in pH 7.4 buffer measured over 11 hrs at 37 degC
[29] = Stability in pH 7.4 buffer assessed as drug hydrolysis; assay type: physicochemical
Method in brief: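 Compound held in pH 7.4 buffer alone at 37 °C, monitored over 11 hrs for hydrolysis.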

[30] = target: Mitogen-activated protein kinase 3 (Mus musculus) (UniProt Q63844); assay: Binding affinity to ERK1 in mouse fibroblasts assessed as half-life
Sequence of Mitogen-activated protein kinase 3 (Mus musculus) (Q63844 whole entry): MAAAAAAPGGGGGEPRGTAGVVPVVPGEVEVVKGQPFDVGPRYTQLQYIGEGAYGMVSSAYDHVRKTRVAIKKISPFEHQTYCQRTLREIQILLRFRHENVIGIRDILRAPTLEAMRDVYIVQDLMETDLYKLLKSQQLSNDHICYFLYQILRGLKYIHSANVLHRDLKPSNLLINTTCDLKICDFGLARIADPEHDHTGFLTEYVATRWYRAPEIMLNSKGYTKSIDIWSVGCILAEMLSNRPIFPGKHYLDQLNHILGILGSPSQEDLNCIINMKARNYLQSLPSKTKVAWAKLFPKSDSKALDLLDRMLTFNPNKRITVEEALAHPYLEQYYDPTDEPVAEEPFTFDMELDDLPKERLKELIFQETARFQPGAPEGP

[31] = target: T2, Mitogen-activated protein kinase; ERK1/ERK2; settings: Calu-6, 500 nM
[32] = target: Mitogen-activated protein kinase 1 (Mus musculus) (UniProt P63085)
Sequence of Mitogen-activated protein kinase 1 (Mus musculus) (P63085 whole entry): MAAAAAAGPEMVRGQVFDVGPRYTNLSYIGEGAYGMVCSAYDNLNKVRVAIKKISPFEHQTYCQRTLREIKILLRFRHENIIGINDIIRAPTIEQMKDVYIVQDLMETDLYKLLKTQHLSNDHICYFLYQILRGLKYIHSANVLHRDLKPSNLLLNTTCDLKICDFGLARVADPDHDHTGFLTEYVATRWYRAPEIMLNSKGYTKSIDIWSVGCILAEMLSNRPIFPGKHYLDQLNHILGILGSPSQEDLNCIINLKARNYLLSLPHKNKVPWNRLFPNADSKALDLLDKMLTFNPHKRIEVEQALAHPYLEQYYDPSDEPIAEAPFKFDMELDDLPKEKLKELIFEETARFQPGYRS

| Structure (SMILES) | CLH (Hepatocyte) [µL/min/mg] | IC50 [1] [nM] | Selectivity ratio (Homo sapiens [2]) | Selectivity ratio (Homo sapiens [3]) | logD [4] | IC50 [6] [nM] | IC50 [7] [nM] | IC50 (A-375) [nM] | IC50 [8] [nM] | solubility at 24 h [9] [µM] | Selectivity ratio (Homo sapiens [10]) | microsomal CLint [11] [µL/min/mg] | IC50 [12] [nM] | Selectivity ratio (Homo sapiens [14]) | Selectivity ratio (Homo sapiens [16]) | Selectivity ratio (Homo sapiens [17]) | Selectivity ratio (Homo sapiens [23]) | Activity [26] | T1/2 [27] [h] | Stability [29] | further results |
| --- | --- | --- | --- | --- | --- | --- | --- | --- | --- | --- | --- | --- | --- | --- | --- | --- | --- | --- | --- | --- | --- |
| C=CC(=O)Nc1ccccc1Nc1nc(N[C@H]2CC[C@H](N(C)C)CC2)ncc1Cl | 25 | > 10000 | 4 | 4 | 0.9 | 85 | 200 | 120 | 90 | 770 (≈ 320 µg/mL) | 4 | < 3 | 72 |  |  |  |  |  |  |  | Selectivity ratio (Homo sapiens [5]): 4 |
| C=CC(=O)Nc1ccccc1Nc1nc(NC2CCOCC2)ncc1C(F)(F)F | 270 | > 10000 | 6 | 6 | 2.9 | 6.9 | 65 | 53 | 8.5 | 59 (≈ 24 µg/mL) |  | 38 | 22 | 6 | 6 | 6 |  |  |  |  | Selectivity ratio (Homo sapiens [13]): 6; AUC(0-t) [15]: 21 µM·h; hepatocyte CLint [18]: 143 µL/min/1e6 cells |
| CNC(=O)c1ccc(F)cc1Nc1cc(Nc2cc(C)nn2C)ncc1C(F)(F)F |  | > 10000 |  |  | 3.8 | 44 | 5100 | 1400 | 340 | 15 (≈ 6.34 µg/mL) |  |  | 8700 | 10 | 10 | 10 | 10 |  |  |  | Selectivity ratio (Homo sapiens [19]): 10; Selectivity ratio (Homo sapiens [20]): 10; Selectivity ratio (Homo sapiens [21]): 10; Selectivity ratio (Homo sapiens [22]): 10; Selectivity ratio (Homo sapiens [24]): 10; Selectivity ratio (Homo sapiens [25]): 10 |
| CNC(=O)c1ccc(F)cc1Nc1cc(NC2CCOCC2)ncc1C(F)(F)F |  | > 10000 |  | 4 | 3.4 | 40 | 2400 | 3400 | 380 | 8.8 (≈ 3.63 µg/mL) |  |  | 2100 | 4 |  |  | 4 |  |  |  | Selectivity ratio (Homo sapiens [19]): 4 |
| C=CS(=O)(=O)Nc1ccc2[nH]nc(-c3ccncc3)c2c1 |  | > 10000 |  | 8 | 2.2 | 7.5 | 470 | 1300 | 17 | 7 (≈ 2.1 µg/mL) | 8 |  | 120 |  | 8 | 8 |  | Active |  |  | Selectivity ratio (Homo sapiens [22]): 8 |
| C=CS(=O)(=O)N1CCc2cnc(NC3CCOCC3)nc2C1 |  | > 10000 | 2 | 2 | 1 | 370 | 1100 |  | 220 | 760 (≈ 247 µg/mL) |  |  | 240 |  |  |  |  | Active | 0.257 | Stable | Stability [28]: Stable |
| C=CC(=O)Nc1ccccc1Nc1nc(Nc2ccnn2C)ncc1Cl | 120 | 120 | 7 | 7 | 2.4 | 9.9 | 120 | 91 | 13 | 520 (≈ 192 µg/mL) | 7 | 42 | 48 |  | 7 | 7 | 7 |  |  |  |  |
| C=CC(=O)Nc1ccccc1Nc1nc(NC2CCOCC2)ncc1Cl | 200 | > 10000 |  | 4 | 2.7 | 8.5 | 69 | 57 | 5.4 | 46 (≈ 17.2 µg/mL) | 4 | 67 | 19 |  | 4 | 4 |  | Active | 2.53 | Stable |  |
| C=CC(=O)Nc1cnccc1Nc1nc(NC2CCOCC2)ncc1Cl | > 250 | > 10000 | 2 | 2 | 2.3 | 3.1 | 28 | 41 | 3 | 150 (≈ 56.2 µg/mL) |  | 13 | 6.7 |  |  |  |  |  | 0.7 | Stable | T1/2 [30]: 120 h; inhibition [31]: Active; T1/2 [32]: 54 h |
